Experimental data as given in ChEMBL document CHEMBL1127424, “7-azetidinylquinolones as antibacterial agents. 2. Synthesis and biological activity of 7-(2,3-disubstituted-1-azetidinyl)-4-oxoquinoline- and -1,8-naphthyridine-3-carboxylic acids. Properties and structure-activity relationships of quinolones with an azetidine moiety” (J Med Chem, 1994).
≈ marks a conversion by molar mass, not a printed value.

Legend:
Klebsiella pneumoniae = experiment: In vitro minimum inhibitory concentration to inhibit Klebsiella pneumoniae ATCC 10031; format: functional
In short: (§1)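 Serial 2-fold agar dilution in Mueller Hinton medium, run alongside a reference quinolone. Inoculum adjusted to 10⁸ cfu/mL; compound range 0.007–16 μg/mL.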

[1] = AUC (0-4 hr) ug/ml/h; format: ADME, cell-free; set-up: time < 4 hr; concentration or dose not given beside the values; conditions: plasma
In short: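 Mice dosed once orally at 50 mg/kg; blood taken from groups of six mice at 0.5, 1, 2 and 4 h. Serum drug assayed by disk agar diffusion bioassay (Bacillus subtilis ATCC 6633 on Seed Agar, 37 °C, 18 h), giving total activity.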

[2] = HPLC capacity factor (k'); format: ADME
In short: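 Ion-pair reversed-phase HPLC on ODS-2 (10 μm) at 45 °C. Mobile phase: 10 mM sodium heptanesulfonate plus 50 mM KH2PO4 (pH 3.5)–methanol 45:55, 1 mL/min. Samples at 100 μg/mL in DMF, injected in duplicate, UV 280 nm. k' = (tR − t0)/t0.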

[3] = tested on: Staphylococcus epidermidis; experiment: In vitro minimum inhibitory concentration for Staphylococcus epidermidis ATCC 155-1; format: functional; in short: as §1
Bacillus subtilis = experiment: In vitro minimum inhibitory concentration for Bacillus subtilis ATCC 6633; format: functional; in short: as §1
Staphylococcus aureus = experiment: In vitro minimum inhibitory concentration for Staphylococcus aureus ATCC 25178; format: functional; in short: as §1
Pseudomonas aeruginosa = experiment: In vitro minimum inhibitory concentration for Pseudomonas aeruginosa ATCC 10145; format: functional; in short: as §1
Bacillus cereus = experiment: In vitro minimum inhibitory concentration for Bacillus cereus ATCC 11778; format: functional; in short: as §1
Morganella morganii = experiment: In vitro minimum inhibitory concentration for Morganella morganii ATCC 8019; format: functional; in short: as §1
Mus musculus [4] = experiment: Evaluation of efficacy on systemic infections Escherichia coli HM-42, after oral administration in mice; format: functional
In short: (§2)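 Single oral dose given immediately after infection, one of four doses per group, chosen from in vitro activity. Survival scored after one week. ED50 (total mg/kg protecting 50%) interpolated from survival rates.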

Mus musculus [5] = experiment: Evaluation of efficacy on systemic infections Staphylococcus aureus HS-93, after oral administration in mice; format: functional; in short: as §2
Mus musculus [6] = experiment: Evaluation of efficacy on systemic infections Pseudomonas aeruginosa HS-116, after oral administration in mice; format: functional; in short: as §2
Enterobacter cloacae = experiment: In vitro minimum inhibitory concentration for Enterobacter cloacae ATCC 23355; format: functional
Proteus vulgaris = experiment: In vitro minimum inhibitory concentration for Proteus vulgaris ATCC 8427; format: functional; in short: as §1
[7] = Solubility (buffer pH 7.4); format: physicochemical; conditions: read-out: S
In short: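 Excess solid shaken in 0.05 M phosphate buffer pH 7.4 for 24 h at 25 °C. Suspension filtered through 0.22 μm, discarding the first portion. Filtrate diluted in 0.1 N HCl or 0.1 N NaOH and read by UV at the compound's absorbance maximum.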

Escherichia coli = experiment: In vitro minimum inhibitory concentration for Escherichia coli ATCC 10799; format: functional; in short: as §1
Enterococcus faecalis = experiment: In vitro minimum inhibitory concentration for Streptococcus faecalis ATCC 10541; format: functional; in short: as §1
[8] = Dissociation constant (pKa); format: physicochemical; conditions: read-out: pKa2
In short: (§3)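 Spectrophotometric titration at 20 ± 1 °C, 0.1 M ionic strength, pH varied with H2SO4 or NaOH made up in the compound stock. Absorbance followed at compound-specific wavelengths chosen from 200–400 nm scans. pKa1 and pKa2 taken as the inflection points of the two-step absorbance vs pH curve.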

[9] = Measured ionization constant (pKa); format: physicochemical; conditions: read-out: pKa1; in short: as §3

Structure (SMILES) | MIC (Klebsiella pneumoniae) | AUC [1] | Log k' [2] | MIC [3] | MIC (Bacillus subtilis) | MIC (Staphylococcus aureus) | MIC (Pseudomonas aeruginosa) | MIC (Bacillus cereus) | MIC (Morganella morganii) | ED50 (Mus musculus [4]) | ED50 (Mus musculus [5]) | ED50 (Mus musculus [6]) | MIC (Enterobacter cloacae) | MIC (Proteus vulgaris) | solubility [7] | MIC (Escherichia coli) | MIC (Enterococcus faecalis) | pKa [8] | pKa [9]
C[C@H]1[C@H](N)CN1c1nc2c(cc1F)c(=O)c(C(=O)O)cn2-c1ccc(F)cc1F | 0.06 µg/mL (≈ 0.148 µM) | 25800 ng·h/mL | 0.1417 | 0.25 µg/mL (≈ 0.618 µM) | 0.06 µg/mL (≈ 0.148 µM) | 0.12 µg/mL (≈ 0.297 µM) | 1 µg/mL (≈ 2.47 µM) | 0.25 µg/mL (≈ 0.618 µM) | 0.25 µg/mL (≈ 0.618 µM) | 3.3 mg/kg | 8.9 mg/kg | 140 mg/kg | 0.12 µg/mL (≈ 0.297 µM) | 1 µg/mL (≈ 2.47 µM) | 10.4 µg/mL (≈ 25.7 µM) | 0.25 µg/mL (≈ 0.618 µM) | 1 µg/mL (≈ 2.47 µM) |  | 
C[C@H]1[C@H](N)CN1c1c(F)cc2c(=O)c(C(=O)O)cn(-c3ccc(F)cc3F)c2c1F | 0.06 µg/mL (≈ 0.142 µM) | 22300 ng·h/mL | 0.2644 | 0.12 µg/mL (≈ 0.285 µM) | 0.06 µg/mL (≈ 0.142 µM) | 0.12 µg/mL (≈ 0.285 µM) | 1 µg/mL (≈ 2.37 µM) | 0.12 µg/mL (≈ 0.285 µM) | 0.25 µg/mL (≈ 0.593 µM) | 2.3 mg/kg | 10 mg/kg | 61 mg/kg | 0.06 µg/mL (≈ 0.142 µM) | 0.5 µg/mL (≈ 1.19 µM) | 23.4 µg/mL (≈ 55.5 µM) | 0.12 µg/mL (≈ 0.285 µM) | 1 µg/mL (≈ 2.37 µM) |  | 
C[C@@H]1[C@@H](CN)CN1c1c(F)cc2c(=O)c(C(=O)O)cn(C3CC3)c2c1F | 0.12 µg/mL (≈ 0.33 µM) | 2300 ng·h/mL | -0.0397 | 0.12 µg/mL (≈ 0.33 µM) | 0.06 µg/mL (≈ 0.165 µM) | 0.12 µg/mL (≈ 0.33 µM) | 0.5 µg/mL (≈ 1.38 µM) | 0.25 µg/mL (≈ 0.688 µM) | 0.25 µg/mL (≈ 0.688 µM) | 31 mg/kg | 20 mg/kg | 70 mg/kg | 0.06 µg/mL (≈ 0.165 µM) | 0.25 µg/mL (≈ 0.688 µM) |  | 0.06 µg/mL (≈ 0.165 µM) | 0.25 µg/mL (≈ 0.688 µM) |  | 
CCNC1CN(c2c(F)cc3c(=O)c(C(=O)O)cn(C4CC4)c3c2F)C1 |  |  | 0.0996 |  |  |  |  |  |  |  |  |  |  |  |  |  |  | 8.57 | 6.2
CN(C)C1CN(c2c(F)cc3c(=O)c(C(=O)O)cn(C4CC4)c3c2F)C1 |  |  | 0.584 |  |  |  |  |  |  |  |  |  |  |  | 58 µg/mL (≈ 160 µM) |  |  | 8.14 | 6
CN(C)C1CN(c2cc3c(cc2F)c(=O)c(C(=O)O)cn3C2CC2)C1 |  |  | 0.482 |  |  |  |  |  |  |  |  |  |  |  |  |  |  | 7.81 | 6.44
C[C@H]1[C@H](N)CN1c1c(F)c(N)c2c(=O)c(C(=O)O)cn(C3CC3)c2c1F | 0.015 µg/mL (≈ 0.0412 µM) | 12300 ng·h/mL | 0.0828 | 0.015 µg/mL (≈ 0.0412 µM) | 0.015 µg/mL (≈ 0.0412 µM) | 0.015 µg/mL (≈ 0.0412 µM) | 0.25 µg/mL (≈ 0.686 µM) | 0.015 µg/mL (≈ 0.0412 µM) | 0.015 µg/mL (≈ 0.0412 µM) | 4.2 mg/kg | 8.7 mg/kg | 102 mg/kg | 0.015 µg/mL (≈ 0.0412 µM) | 0.06 µg/mL (≈ 0.165 µM) | 37.7 µg/mL (≈ 103 µM) | 0.03 µg/mL (≈ 0.0823 µM) | 0.06 µg/mL (≈ 0.165 µM) |  | 6.65
C[C@H]1[C@@H](N)CN1c1cc2c(cc1F)c(=O)c(C(=O)O)cn2C1CC1 | 0.03 µg/mL (≈ 0.0905 µM) | 3700 ng·h/mL | 0.0457 | 0.06 µg/mL (≈ 0.181 µM) | 0.03 µg/mL (≈ 0.0905 µM) | 0.12 µg/mL (≈ 0.362 µM) | 0.5 µg/mL (≈ 1.51 µM) | 0.06 µg/mL (≈ 0.181 µM) | 0.03 µg/mL (≈ 0.0905 µM) | 20 mg/kg | 36.7 mg/kg | 277 mg/kg | 0.03 µg/mL (≈ 0.0905 µM) | 0.06 µg/mL (≈ 0.181 µM) | 6.1 µg/mL (≈ 18.4 µM) | 0.06 µg/mL (≈ 0.181 µM) | 0.5 µg/mL (≈ 1.51 µM) |  | 
C[C@H]1[C@H](N)CN1c1cc2c(cc1F)c(=O)c(C(=O)O)cn2C1CC1 | 0.03 µg/mL (≈ 0.0905 µM) | 9200 ng·h/mL | -0.0132 | 0.12 µg/mL (≈ 0.362 µM) | 0.03 µg/mL (≈ 0.0905 µM) | 0.12 µg/mL (≈ 0.362 µM) | 0.25 µg/mL (≈ 0.754 µM) | 0.06 µg/mL (≈ 0.181 µM) | 0.03 µg/mL (≈ 0.0905 µM) | 3.5 mg/kg | 22.3 mg/kg | 108 mg/kg | 0.03 µg/mL (≈ 0.0905 µM) | 0.06 µg/mL (≈ 0.181 µM) | 9.9 µg/mL (≈ 29.9 µM) | 0.03 µg/mL (≈ 0.0905 µM) | 0.25 µg/mL (≈ 0.754 µM) |  | 6.46
CN(C)C1(C)CN(c2c(F)cc3c(=O)c(C(=O)O)cn(C4CC4)c3c2F)C1 |  |  | 0.604 |  |  |  |  |  |  |  |  |  |  |  | 23.6 µg/mL (≈ 62.5 µM) |  |  | 8.12 | 6.05
CNC1CN(c2c(F)cc3c(=O)c(C(=O)O)cn(C4CC4)c3c2F)C1 |  |  | 0.039 |  |  |  |  |  |  |  |  |  |  |  | 1.7 µg/mL (≈ 4.87 µM) |  |  | 8.44 | 6.18
C[C@@H]1[C@@H](CN)CN1c1cc2c(cc1F)c(=O)c(C(=O)O)cn2C1CC1 | 0.06 µg/mL (≈ 0.174 µM) | 0 ng·h/mL | -0.0607 | 0.25 µg/mL (≈ 0.724 µM) | 0.06 µg/mL (≈ 0.174 µM) | 0.25 µg/mL (≈ 0.724 µM) | 2 µg/mL (≈ 5.79 µM) | 1 µg/mL (≈ 2.9 µM) | 1 µg/mL (≈ 2.9 µM) | 60.5 mg/kg | 95 mg/kg | 355 mg/kg | 0.12 µg/mL (≈ 0.347 µM) | 1 µg/mL (≈ 2.9 µM) |  | 0.12 µg/mL (≈ 0.347 µM) | 1 µg/mL (≈ 2.9 µM) |  | 
